SMILES strings stand for the structures.

Here are results for 18 molecules from ChEMBL document CHEMBL1149648, “Norcantharimides, synthesis and anticancer activity: Synthesis of new norcantharidin analogues and their anticancer evaluation” (2007).

Format in all cases: functional
In one assay the test system is HT-29. The assay can be described thus: Cytotoxicity against human HT29 cells at 100 uM after 72 hrs by MTT assay. The settings on record: HT-29, 72 h. In short, it runs like this:
(§1)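 Log-phase cells in DMEM with 10% FBS (37 °C, 5% CO2) were plated in duplicate at 2500–4000 cells/well. Agent was added 24 h later at a fixed final concentration of 100 µM and left for 72 h continuous exposure. Read-out was MTT absorbance at 540 nm, expressed as percent growth inhibition, where 100% means total growth inhibition.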

For another assay, the system named is SW480. As to the kind of experiment: Cytotoxicity against human SW480 cells at 100 uM after 72 hrs by MTT assay. The settings on record: SW480, 72 h. The essentials: as §1
In general terms: Tetrazolium assays rely on reduction of a dye to a coloured formazan, in cell work by metabolically active cells.

In the next assay the test system is MCF7. As to the kind of experiment: Cytotoxicity against human MCF7 cells at 100 uM after 72 hrs by MTT assay. The note with it: MCF7, 72 h. The essentials: as §1
In another assay the test system is A2780. The assay can be described thus: Cytotoxicity against human A2780 cells at 100 uM after 72 hrs by MTT assay. The note with it: A2780, 72 h. In short, it runs like this: as §1
The test system of the next assay is NCI-H460. As to the kind of experiment: Cytotoxicity against human H460 cells at 100 uM after 72 hrs by MTT assay. The settings on record: NCI-H460, 72 h. The essentials:
as §1

A further assay concerns A-431. The assay can be described thus: Cytotoxicity against human A431 cells at 100 uM after 72 hrs by MTT assay. The note with it: A-431, 72 h. The essentials:
as §1

A further assay has as its system DU-145. The assay can be described thus: Cytotoxicity against human DU145 cells at 100 uM after 72 hrs by MTT assay. The note with it: DU-145, 72 h. The essentials:
as §1

A short description of assay [1]: Cytotoxicity against human BE2C cells at 100 uM after 72 hrs by MTT assay. The note with it: BE(2)-C. In short, it runs like this: as §1
The nature of assay [2]: Cytotoxicity against human SJG2 cells at 100 uM after 72 hrs by MTT assay. The settings on record: SJ-G2, 72 h. The essentials:
as §1

A word on the inhibition: it is the percentage by which the read-out fell short of the control. Low readings indicate a response near the control, high ones a response far below the control. In the case of `O=C1[C@@H]2[C@H](C(=O)N1CCCCCCO)[C@@H]1CC[C@H]2O1`, the inhibition at 100 µM turned out to be 21% with HT-29; 16% in the assay on SW480; 51% with MCF7; 18% in the assay on A2780; 14% with NCI-H460; 6% in the assay with A-431. For the same molecule, the inhibition at 100 µM in the assay on DU-145 was under 10%; in assay [1] it was 22%; in [2] it was 12%.
Regarding `CC(CO)N1C(=O)[C@@H]2[C@H](C1=O)[C@@H]1CC[C@H]2O1` (some centres not stated), the inhibition at 100 µM in the assay on HT-29, with SW480, in the assay with MCF7, with A2780, with NCI-H460 and in the assay on A-431 was under 10% each time. The inhibition at 100 µM (in the assay on DU-145; in assay [1]; in assay [2]) was under 10% throughout.
`CCC(CO)N1C(=O)[C@@H]2[C@H](C1=O)[C@@H]1CC[C@H]2O1` (some centres not stated): the inhibition at 100 µM in the assay with HT-29, in the assay on SW480, in the assay with MCF7, in the assay with A2780, in the assay on NCI-H460 and in the assay with A-431 was under 10% in each case. The inhibition at 100 µM (with DU-145; in [1]; in assay [2]) was under 10% throughout.
On to `O=C1[C@@H]2[C@H](C(=O)N1CCN1CCOCC1)[C@@H]1CC[C@H]2O1`, for which the inhibition at 100 µM with HT-29, in the assay on SW480, in the assay on MCF7, in the assay with A2780, in the assay on NCI-H460 and in the assay with A-431 was under 10% each time. Further, the inhibition at 100 µM (in the assay with DU-145; in [1]; in [2]) was under 10% each time.
On to `O=C1[C@@H]2[C@H](C(=O)N1CCCN1CCOCC1)[C@@H]1CC[C@H]2O1`, for which the inhibition at 100 µM with HT-29, with SW480, in the assay on MCF7, in the assay with A2780, with NCI-H460 and in the assay on A-431 was under 10% in each case. Besides, the inhibition at 100 µM (in the assay with DU-145; in assay [1]; in assay [2]) was under 10% each time.
For `O=C1[C@@H]2[C@H](C(=O)N1c1ccc([N+](=O)[O-])cc1)[C@@H]1CC[C@H]2O1`, the inhibition at 100 µM was 60% in the assay with HT-29; 44% in the assay with SW480; over 100% in the assay with MCF7; 53% with A2780; 37% in the assay with NCI-H460; 13% in the assay with A-431. Also, the inhibition at 100 µM in the assay with DU-145 amounted to 13%; in assay [1] it was 45%; in assay [2] it was 23%.
Take `O=C(O)c1ccc(N2C(=O)[C@@H]3[C@H](C2=O)[C@@H]2CC[C@H]3O2)cc1`: the inhibition at 100 µM with HT-29, in the assay with SW480, in the assay with MCF7, in the assay on A2780, with NCI-H460 and with A-431 was under 10% throughout. The inhibition at 100 µM (with DU-145; in [1]; in [2]) was under 10% each time.
As for `O=C1[C@@H]2[C@H](C(=O)N1CCCN1C(=O)[C@@H]3[C@H](C1=O)[C@@H]1CC[C@H]3O1)[C@@H]1CC[C@H]2O1`, the inhibition at 100 µM in the assay with HT-29 amounted to 10%; with SW480, 16%; in the assay with MCF7, 52%; in the assay with A2780 it was 31%; in the assay on NCI-H460, 18%; in the assay on A-431, 10%. The inhibition at 100 µM amounted to 13% in the assay on DU-145, 10% in [1] and 10% in assay [2].
Usually GI50 stands for the concentration giving 50% growth inhibition. Low values mean more potent growth inhibition, high ones less potent growth inhibition. On to `CCCCCCCCCCCCCCN1C(=O)[C@@H]2[C@H](C1=O)[C@@H]1CC[C@H]2O1`, for which the GI50 with HT-29 worked out at 19 µM; in the assay on SW480, 52 µM; in the assay on MCF7 it was 43 µM; in the assay with A2780, 35 µM; in the assay with NCI-H460 it was 66 µM; in the assay with A-431, 47 µM. For the same molecule, the 50% growth inhibitory concentration (GI50) in the assay with DU-145 is 73 µM; in [1], 50 µM; in assay [2], 49 µM.
Regarding `COc1ccc(CN2C(=O)[C@@H]3[C@H](C2=O)[C@@H]2CC[C@H]3O2)cc1`, the inhibition at 100 µM in the assay on HT-29 is 45%; with SW480, 24%; in the assay on MCF7 it was 64%; in the assay on A2780, 20%; in the assay with NCI-H460 it was 23%; in the assay on A-431, 14%. Moreover, the inhibition at 100 µM is under 10% in the assay on DU-145, 29% in [1] and 11% in assay [2].
With `O=C1[C@@H]2[C@H](C(=O)N1CCCCCCCCCCCCN1C(=O)[C@@H]3[C@H](C1=O)[C@@H]1CC[C@H]3O1)[C@@H]1CC[C@H]2O1`, the 50% growth inhibitory concentration (GI50) was 8.3 µM in the assay with HT-29; 24 µM with SW480; 18 µM in the assay on MCF7; 19 µM in the assay with A2780; 31 µM with NCI-H460; 18 µM in the assay on A-431. The GI50 turned out to be 60 µM in the assay with DU-145, 17 µM in assay [1] and 43 µM in assay [2].
With `O=C1[C@@H]2[C@H](C(=O)N1N1CCOCC1)[C@@H]1CC[C@H]2O1`, the inhibition at 100 µM was determined as 29% in the assay with HT-29; 29% with SW480; 12% in the assay on MCF7; 7% in the assay on A2780; 18% in the assay with NCI-H460; 30% with A-431. Further, the inhibition at 100 µM amounted to 3% in the assay with DU-145, 39% in [1] and 3% in [2].
Turning to `CC(C)(CO)N1C(=O)[C@@H]2[C@H](C1=O)[C@@H]1CC[C@H]2O1`, the inhibition at 100 µM in the assay on HT-29, in the assay on SW480, in the assay on MCF7, in the assay with A2780, in the assay on NCI-H460 and in the assay on A-431 was under 10% throughout. The inhibition at 100 µM (in the assay on DU-145; in assay [1]; in assay [2]) was under 10% throughout.
Take `CCN1C(=O)[C@@H]2[C@H](C1=O)[C@@H]1CC[C@H]2O1`: the inhibition at 100 µM in the assay on HT-29, in the assay on SW480, in the assay with MCF7, with A2780, with NCI-H460 and in the assay with A-431 was under 10% each time. Moreover, the inhibition at 100 µM (in the assay on DU-145; in [1]; in [2]) was under 10% each time.
For the molecule `O=C1[C@@H]2[C@H](C(=O)N1c1ccc(O)cc1)[C@@H]1CC[C@H]2O1`, the inhibition at 100 µM with HT-29 was determined as 47%; in the assay on SW480, 21%; in the assay with MCF7, 22%; with A2780 it was 15%; in the assay with NCI-H460, 12%; with A-431 it was 27%. Moreover, the values for the inhibition at 100 µM (in the assay on DU-145; in [1]; in [2]) were under 10%, 14% and 44%, respectively.
In the case of `O=C(O)CCCN1C(=O)[C@@H]2[C@H](C1=O)[C@@H]1CC[C@H]2O1`, the inhibition at 100 µM in the assay with HT-29, in the assay on SW480, in the assay with MCF7, in the assay on A2780, in the assay with NCI-H460 and in the assay on A-431 was under 10% in each case. Also, the inhibition at 100 µM (with DU-145; in [1]; in assay [2]) was under 10% in each case.
Take `O=C(O)CCCCCN1C(=O)[C@@H]2[C@H](C1=O)[C@@H]1CC[C@H]2O1`: the inhibition at 100 µM with HT-29 is 14%; in the assay with SW480, 11%; in the assay with MCF7, 47%; with A2780 it was 52%; with NCI-H460, 12%; in the assay with A-431, 11%. Further, the inhibition at 100 µM in the assay with DU-145 is 12%; in assay [1], 22%; in assay [2] it was under 10%.
For `O=C1[C@@H]2[C@H](C(=O)N1c1ccccc1)[C@@H]1CC[C@H]2O1`, the inhibition at 100 µM in the assay on HT-29 is 63%; in the assay with SW480, 78%; with MCF7, over 100%; with A2780, 90%; in the assay on NCI-H460, 50%; in the assay on A-431 it was 25%. Also, the inhibition at 100 µM with DU-145 is 24%; in assay [1], 54%; in assay [2], 42%.
